Converted amounts (≈) assume the structure as drawn.
What was measured:
[1] = system: Mus musculus; test: Hypolipidemic activity in Swiss albino mouse assessed as decrease in plasma triglyceride level at 50 mg/kg, po administered daily for 8 days measured on day 9 by spectrophotometry relative to control; assay type: functional; parameters: scale not given: the % may be the effect or the level left
Outline: (§1)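 Male Swiss albino mice (moderately hypertriglyceridemic model) dosed by oral gavage at 50 mg/kg body weight once daily for 8 days; plasma triglyceride and total cholesterol measured. Percent change calculated relative to vehicle-treated control group; mean ± SE, n = 10 mice per group.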

[2] = Octanol-buffer partition coefficient, log P of the compound at pH 7.4 by HPLC; assay type: physicochemical
Outline: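 Partition coefficient determined by HPLC in an octanol–buffer system at pH 7.4, 25 °C.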

[3] = Aqueous solubility of the compound in 0.1 M boric acid buffer at pH 9.0 after 4 hrs by HPLC method; assay type: physicochemical
[4] = Aqueous solubility of the compound in 0.2 M phosphate buffer at pH 7.4 after 4 hrs by HPLC method; assay type: physicochemical
[5] = system: Mus musculus; test: Hypolipidemic activity in Swiss albino mouse assessed as decrease in plasma total cholesterol level at 50 mg/kg, po administered daily for 8 days measured on day 9 by spectrophotometry relative to control; assay type: functional; parameters: scale not given: the % may be the effect or the level left; outline: as §1
[6] = Aqueous solubility of the compound in 0.1 M phosphate buffer at pH 5.2 after 4 hrs by HPLC method; assay type: physicochemical
[7] = system: Mus musculus; test: Hypolipidemic activity in Swiss albino mouse assessed as change in plasma total cholesterol level at 50 mg/kg, po administered daily for 8 days measured on day 9 by spectrophotometry relative to control; assay type: functional; outline: as §1
[8] = Aqueous solubility of the compound in 0.1 M citric acid buffer at pH 3.0 after 4 hrs by HPLC method; assay type: physicochemical; details: pH 3, 4 h
[9] = Aqueous solubility of the compound in 0.2 M hydrochloric acid buffer at pH 1.0 after 4 hrs by HPLC method; assay type: physicochemical

SMILES	Activity [1] [%]	logD [2]	solubility at 4 h [3] [ng/mL]	solubility at 4 h [4] [ng/mL]	Activity [5] [%]	solubility at 4 h [6] [ng/mL]	Activity [7] [%]	solubility [8] [ng/mL]	solubility ([9]; buffer, pH 1, 4 h) [ng/mL]	solubility at 4 h ([9]; 0.2 M hydrochloric acid buffer, pH 1) [ng/mL]
CC(C)OC(=O)OC(C)OC(=O)C(C)(C)Oc1ccc(C(=O)c2ccc(Cl)cc2)cc1 (centres undefined)	47	5.43	22 (≈ 49 nM)	1 (≈ 2.23 nM)	7.7	1 (≈ 2.23 nM)	–	–	–	–
CC(C)(C)C(=O)OCOC(=O)C(C)(C)Oc1ccc(C(=O)c2ccc(Cl)cc2)cc1	45	4.7	1 (≈ 2.31 nM)	2 (≈ 4.62 nM)	9	1 (≈ 2.31 nM)	–	–	–	–
CC(=O)OC(C)OC(=O)C(C)(C)Oc1ccc(C(=O)c2ccc(Cl)cc2)cc1 (centres undefined)	33.1	4.65	3 (≈ 7.41 nM)	2 (≈ 4.94 nM)	–	3 (≈ 7.41 nM)	-3.5	–	–	–
CC(C)OC(=O)OCOC(=O)C(C)(C)Oc1ccc(C(=O)c2ccc(Cl)cc2)cc1	33.1	4.91	6 (≈ 13.8 nM)	2 (≈ 4.6 nM)	7.2	2 (≈ 4.6 nM)	–	2 (≈ 4.6 nM)	–	–
CC(C)(Oc1ccc(C(=O)c2ccc(Cl)cc2)cc1)C(=O)OCCN1CCOCC1	27.6	3.5	4800 (≈ 11100 nM)	1920 (≈ 4450 nM)	2.4	38000 (≈ 88000 nM)	–	15 (≈ 34.7 nM)	5 (≈ 11.6 nM)	–
Cc1oc(=O)oc1COC(=O)C(C)(C)Oc1ccc(C(=O)c2ccc(Cl)cc2)cc1	27.2	4.35	4 (≈ 9.28 nM)	2 (≈ 4.64 nM)	11.2	3 (≈ 6.96 nM)	–	2 (≈ 4.64 nM)	–	230 (≈ 534 nM)
CC(C)OC(=O)C(C)(C)Oc1ccc(C(=O)c2ccc(Cl)cc2)cc1 [FENOFIBRATE]	48.6	4.78	–	–	5.5	–	–	–	–	–
